# Source: PubChem BioAssay
# Only some compounds are listed: those with a hit (about 1.6% of all), similar ones and a draw of the others.
# PKA-R2B act: activators of human PKA-R2B complex. P22694+P31323. PKA-R2B holoenzyme dissociation, Cy5-IP20 fluorescence polarization; R2B truncated from residue 108, S112A mutant; 0% DMSO only, 100% 113 µM cGMP. activation, % at 11.4 µM. 340,000 compounds, 0.079% hits;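 active = activation above a cutoff set at the mean over all compounds plus 3 SD, cut at about 18% in these data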;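 also: higher means more holoenzyme dissociation and a rise in polarization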
# Target sequence (P31323 whole entry, looked up, other chains not shown, the tested form may be a part): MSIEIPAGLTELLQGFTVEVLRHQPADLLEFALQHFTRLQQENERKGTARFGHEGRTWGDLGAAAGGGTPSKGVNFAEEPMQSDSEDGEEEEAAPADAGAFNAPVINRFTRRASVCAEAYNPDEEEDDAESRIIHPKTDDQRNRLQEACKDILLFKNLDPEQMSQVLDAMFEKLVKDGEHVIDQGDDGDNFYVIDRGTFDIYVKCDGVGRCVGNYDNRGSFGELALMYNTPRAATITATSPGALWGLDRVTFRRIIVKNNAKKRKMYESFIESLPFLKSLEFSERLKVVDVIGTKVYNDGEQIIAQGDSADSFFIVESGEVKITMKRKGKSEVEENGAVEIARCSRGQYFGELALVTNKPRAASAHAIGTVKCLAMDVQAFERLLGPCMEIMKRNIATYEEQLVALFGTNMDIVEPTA
# PKA-R1A activ: PKA-R1A complex activation; P00514+P68181; PKA-R1A dissociation, Cy5-IP20 fluorescence polarization; scaled: DMSO 0%, 113 µM cGMP 100%; activation, % at 11.4 µM; 340,000 compounds, 0.083% hits; AID 504707;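 active = percent activation above the mean of all tested compounds plus 3 SD, cut at about 19% in these data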;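 also: higher means more PKAc released from R1A so a rise in polarization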
# Rpn11 block: inhibitors of human proteasome Rpn11; human 26S proteasome, Ub4-pepOG fluorescence polarization; 20S core pre-blocked with epoxomicin; O00487; AID 588493; calls only at 20 µM; 360,000 compounds, 0.59% hits;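 active = inhibition at 20 µM, scaled to each plate's controls, above about 33%, limit read from the data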
# CSN inh: CSN deneddylation inhibition. Q92905. Purified CSN, SCF-Nedd8-OG deneddylation, fluorescence polarization. inhibition, % at 12.5 µM. 360,000 compounds, 0.38% hits. AID 651999;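 active = pattern-corrected inhibition above about 35%, with an unprinted fluorescence ratio check between 0.5 and 1.5, limit read from the data, passing the limit was not always enough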;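 also: 0% = enzyme with substrate and 100% = substrate without enzyme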
#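 Detection – fluorescence polarization · System – HEK293T-derived human Csn5 enzyme · Controls – substrate-only high control, full reaction low control · Timing – 90 min, room temperature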
# HNF4A DNA FP: change in binding of human HNF4 alpha to DNA. 360,000 compounds, 0.3% hits. AID 1224865. HNF4a-FITC DNA binding, fluorescence polarization, 1 h. P41235. activity change, % at 10 µM; in the data active = activity change above about 30%, passing the limit was not always enough
# TPT1 inh: C. albicans TPT1 enzyme inhibition | recombinant caTPT1, FP RNA substrate dephosphorylation | inhibition, % at 5 µM | 300,000 compounds, 0.81% hits | AID 1962;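 active = inhibition above the mean of all tested compounds plus 3 SD, set per screening campaign, cut at about 24% in these data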;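 also: plate controls were DMSO alone for no effect and ferristatin control at 100 nM for full effect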
# Rpn11 inh conf: Rpn11 inhibition confirmation, single concentration | purified human 26S proteasome, Ub4-pepOG fluorescence polarization; proteasome pretreated with epoxomicin | shares compounds with Rpn11 block | inhibition, % at 20 µM | 1,900 compounds, 29% hits
# MMP-2 inh: MMP-2 (human) inhibition counter-screen; shares compounds with Rpn11 block; recombinant MMP-2, FRET peptide cleavage fluorescence; inhibition, % at 20 µM; 1,900 compounds, 4% hits; AID 602330;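 also: human MMP-2 activated beforehand with APMA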
# Thrombin inh: blocks bovine thrombin, flagging nonselective RPN11 hits; shares compounds with Rpn11 block; bovine thrombin cleavage of Ub4-pepOG, fluorescence polarization; inhibition, % at 20 µM; 1,900 compounds, 13% hits;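 active = mean inhibition at least 40% at 20 µM, or signal 3 deviations below plate average, so some actives read negative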;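 also: plate controls were thrombin with DMSO for no effect and buffer wells lacking thrombin for full effect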
# * marks the source's active call; other numbers are inactive results; i = inactive; · = no result shown; + = active, no number. Rule as the data show it, unless noted: active = inhibition above about 40%; inactive = the rest.
SMILES,PKA-R2B act,PKA-R1A activ,Rpn11 block,CSN inh,HNF4A DNA FP,TPT1 inh,Rpn11 inh conf,MMP-2 inh,Thrombin inh
CCN(CC)Cc1c(O)ccc2c1O/C(=C\C=C\c1ccccc1)C2=O,-4,1,·,37,45,12,·,·,·
COC(=O)c1sccc1NC(=O)CSc1ccccc1NS(=O)(=O)c1ccc(Br)cc1,0,-2,i,-1,1,0,·,·,·
O=C(N/N=C/c1cc(Cl)cc([N+](=O)[O-])c1O)c1ccccc1NS(=O)(=O)c1cccs1,3,-2,+,-3,9,1,129*,-20,-1
Cc1cc(/C=C(/C#N)c2nc3ccccc3[nH]2)c(C)n1-c1ccccc1C(=O)O,0,3,+,30,5,24,75*,-3,51*
Cc1cc(C)c(C(=O)CN2C(=O)C(=O)N(C3CCCC3)C2=O)cc1C,-1,-7,i,7,4,·,·,·,·
COc1ccc(-c2ccc(C#N)c(SCC(=O)Nc3sc4c(c3C#N)CCC4)n2)cc1OC,0,-4,+,121,47*,15,12,-18,4
CC(C)Nc1nc(Oc2ccc(=O)n(-c3ccccc3)n2)nc(N(C)C)n1,5,1,+,-1,-35,-2,5,-7,2
CCCS(=O)(=O)NC(=O)C1(C)CCCN(C(=O)c2cccnc2Oc2ccccc2)C1 (stereo unspecified),·,·,i,0,-3,·,·,·,·
Cc1ccc(S(=O)(=O)N2[C@@H](c3ccc(Cl)c(Cl)c3)C(C(=O)O)=C[C@H]2CC2CCCC2)cc1,2,-5,+,9,-3,·,19,-11,12
COc1ccccc1NS(=O)(=O)c1cc(N=N/C(C(=O)Nc2ccc(Cl)cc2)=C(/C)O)ccc1C,0,1,+,8,17,·,-9,-10,-13
Cc1nc(NC(=O)/C=C/c2ccccc2)sc1C(=O)Nc1ccccc1Cl,-2,-8,+,9,-3,1,38,-41,-17
CCOC(=O)c1c(NC(C)=O)sc2c1CCN(Cc1ccccc1)C2,13,-9,i,6,3,1,·,·,·
COc1ccc(Nc2nc(-c3c[nH]c4ccccc34)cs2)cc1,2,1,+,6,23,24,6,16,5
CCOC(=O)c1c(NC(=S)Nc2ccccc2)sc2c1CC(C)(C)SC2,-7,4,+,18,12,22,8,81*,-11
O=c1[nH]c(/C=C/c2ccccc2Cl)nc2ccccc12,-6,-8,+,28,79*,-3,25,8,-18
O=C(Nc1ccc(N2CCCC2)cc1)c1cc(Cl)ccc1Cl,1,6,+,23,14,3,3,-11,-10
COc1cccc(OC)c1C(=O)Nc1ccc2c(c1)Cc1ccccc1-2,-10,-7,i,-2,-3,-3,·,·,·
O=C(N=NC(=O)c1ccco1)c1ccc2c(O)n(N3C(=O)c4ccccc4C3=O)c(O)c2c1,9,6,+,-1,7,-1,-13,1,-6
Cc1ccccc1NC(=O)c1cc(C(=O)c2cc(Cl)ccc2O)cn(-c2ccccc2C)c1=O,-11,2,+,0,7,12,11,-79,-17
NC(=S)N1OC[C@@H]2COc3ccc4ccccc4c3[C@@H]21,2,-5,i,-7,-3,-3,·,·,·
CS(=O)(=O)C1=NSC2=NC(=O)/C(=C\c3cccn3-c3ccccc3Cl)C(=N)N21,-11,-8,+,31,12,17,79*,3,39
CCOC(=O)C1=C(C)Nc2sc(C(=O)c3ccc(C)cc3)c(N)c2C1c1ccc(C(=O)OC)cc1 (stereo unspecified),-5,7,+,0,12,11,-6,41*,-18
COc1ccc2c(c1)Cc1sc(NC(=O)c3ccco3)nc1-2,2,-2,+,24,1,-4,-5,-31,-9
CC1C=CCC2C(=O)N(c3cc(Cl)ccc3O)C(=O)C12 (stereo unspecified),-5,-7,i,-3,-7,-1,·,·,·
Cn1nc([N+](=O)[O-])nc1Sc1cccc2cccnc12,-5,2,+,0,-5,-2,8,-33,-11
SMILES,PKA-R2B act,PKA-R1A activ,Rpn11 block,CSN inh,HNF4A DNA FP,TPT1 inh,Rpn11 inh conf,MMP-2 inh,Thrombin inh
COc1ccc(Cl)cc1NC(=O)CCNS(=O)(=O)c1cccc2nonc12,-12,-9,i,2,3,-5,·,·,·
COc1ccccc1NC(=O)N(CCN1CCCC1)Cc1cc2cc(C)ccc2[nH]c1=O,2,6,i,-3,0,4,·,·,·
O=C(CSc1nnc(-c2ccccc2)o1)N1CCCCC1,2,-4,i,3,2,0,·,·,·
COCCCn1c(SCC(=O)NC2CCCCC2)nnc1-c1ccco1,-3,-2,i,2,-1,-5,·,·,·
COc1cccc(-c2nc3nc(C)cc(C)n3c2Nc2ccc3c(c2)OCCO3)c1,·,·,·,-1,3,·,·,·,·
O=C(N/N=C/c1ccc(OC(=O)c2ccc3c(c2)OCO3)cc1)c1cncc(Br)c1,4,-7,+,5,9,0,5,8,-1
Oc1ccc(CN2CCCc3ccccc32)c2cccnc12,-1,3,+,-3,-1,-4,-11,-3,-14
COc1ccc(C2C(C#N)=C3NC(=O)c4c(sc5c4CCCCC5)N3C3=C2C(=O)CC(C)(C)C3)cc1 (stereo unspecified),-6,-2,i,18,11,23,·,·,·
CN1CC(c2ccccc2)Oc2ccccc2C1=S (stereo unspecified),1,-8,i,5,3,-4,·,·,·
O=C(NCC1CCCO1)C(c1cccs1)N(Cc1cccs1)C(=O)c1ccc(-c2ccccc2)[nH]1 (stereo unspecified),-20,-3,+,-10,-2,4,14,6,13
O=C(Nc1cc2c(cc1Br)OCCO2)c1ccc(=O)[nH]c1,5,0,i,-7,-1,·,·,·,·
O=C(COC(=O)c1ccc(Sc2ccccc2)c([N+](=O)[O-])c1)NC1CCS(=O)(=O)C1 (stereo unspecified),-5,6,i,-8,-3,4,·,·,·
CC1C(=O)CC(c2ccccc2)NC1c1ccccc1 (stereo unspecified),-7,2,i,2,1,6,·,·,·
CC1=NN(c2ccccc2)C(=O)C1/C=C1\NC(=S)NC1=O (stereo unspecified),-8,5,+,34,-10,2,84*,19,24
